Data as given in ChEMBL document CHEMBL1124533, “Inhibition of human leukocyte elastase by derivatives of N-hydroxysuccinimide. A structure-activity-relationship study” (J Med Chem, 1989).
Calls of active or inactive are those of the source. No cut-off for these calls is given here.

Assays:
[1] = biological target: T1, Neutrophil elastase (Homo sapiens) (UniProt P08246); test: Catalytic rate constant (Kobs/[I]) against human leukocyte elastase was determined
T1 sequence (whole entry): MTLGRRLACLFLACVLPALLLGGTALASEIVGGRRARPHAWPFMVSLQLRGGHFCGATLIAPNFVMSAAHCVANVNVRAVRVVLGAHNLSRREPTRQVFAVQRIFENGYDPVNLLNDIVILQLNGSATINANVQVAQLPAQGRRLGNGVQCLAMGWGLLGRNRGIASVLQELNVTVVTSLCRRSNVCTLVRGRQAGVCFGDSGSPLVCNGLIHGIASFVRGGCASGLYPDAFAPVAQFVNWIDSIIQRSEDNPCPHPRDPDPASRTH
In short: (§1)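 Human leukocyte elastase (10 μL of 2.23 × 10⁻⁵ M stock in 0.05 M sodium acetate, pH 5.5) preincubated with inhibitor (20 μL of 2.23 × 10⁻² M DMSO stock) in HEPES pH 7.2, 1 mL total, thermostated. Aliquots withdrawn over time into MeOSuc-Ala-Ala-Pro-Val-pNA; A410 read for 2 min after 30 s. kobs from ln(vt/v0) vs t, divided by [I]; mean of two determinations.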

[2] = biological target: T1, Neutrophil elastase (Homo sapiens); test: Catalytic rate constant (Kobs/[I]) against human leukocyte elastase was determined; Inactive; in short: as §1

Row | K obs / 1 [1] | K obs / 1 [2] | Structure (SMILES)
1 | 1680 M⁻¹ s⁻¹ | – | CCCCS(=O)(=O)ON1C(=O)CC(Cc2ccccc2)C1=O (stereo unspecified)
2 | 1860 M⁻¹ s⁻¹ | – | O=C1CC(Cc2ccccc2C(F)(F)F)C(=O)N1OS(=O)(=O)/C=C/c1ccccc1 (stereo unspecified)
3 | 770 M⁻¹ s⁻¹ | – | O=C1CC(Cc2ccccc2)C(=O)N1OS(=O)(=O)Cc1ccccc1 (stereo unspecified)
4 | 323 M⁻¹ s⁻¹ | – | CN(C)S(=O)(=O)ON1C(=O)CC(Cc2ccccc2)C1=O (stereo unspecified)
5 | 84 M⁻¹ s⁻¹ | – | CS(=O)(=O)ON1C(=O)CC(Cc2ccc(C(F)(F)F)cc2)C1=O (stereo unspecified)
6 | > 100000 M⁻¹ s⁻¹ | – | CC(C)C1CC(=O)N(OS(=O)(=O)/C=C/c2ccccc2)C1=O (stereo unspecified)
7 | 189 M⁻¹ s⁻¹ | – | CS(=O)(=O)ON1C(=O)CC(Cc2ccccc2C(F)(F)F)C1=O (stereo unspecified)
8 | 49300 M⁻¹ s⁻¹ | – | CC(C)CC1CC(=O)N(OS(C)(=O)=O)C1=O (stereo unspecified)
9 | 217 M⁻¹ s⁻¹ | – | CS(=O)(=O)ON1C(=O)CC(Cc2cccc(C(F)(F)F)c2)C1=O (stereo unspecified)
10 | 9430 M⁻¹ s⁻¹ | – | O=C1CC(Cc2ccccc2)C(=O)N1OS(=O)(=O)/C=C/c1ccccc1 (stereo unspecified)
11 | 1170 M⁻¹ s⁻¹ | – | O=C1CC(Cc2ccccc2)C(=O)N1OS(=O)(=O)c1ccccc1 (stereo unspecified)
12 | 2250 M⁻¹ s⁻¹ | – | CC(C)CCC1CC(=O)N(OS(=O)(=O)/C=C/c2ccccc2)C1=O (stereo unspecified)
13 | 1050 M⁻¹ s⁻¹ | – | CS(=O)(=O)ON1C(=O)CC(Cc2ccccc2)C1=O (stereo unspecified)
14 | – | inactive | O=C1CCC(=O)N1OS(=O)(=O)/C=C/c1ccccc1
15 | 373 M⁻¹ s⁻¹ | – | CS(=O)(=O)ON1C(=O)CC(Cc2cccc(F)c2)C1=O (stereo unspecified)
16 | 1100 M⁻¹ s⁻¹ | – | CC(C)S(=O)(=O)ON1C(=O)CC(Cc2ccccc2)C1=O (stereo unspecified)
17 | 1650 M⁻¹ s⁻¹ | – | O=C1CC(Cc2ccccc2)C(=O)N1OS(=O)(=O)c1ccc(Br)cc1 (stereo unspecified)
18 | 3820 M⁻¹ s⁻¹ | – | CC(C)C1CC(=O)N(OS(C)(=O)=O)C1=O (stereo unspecified)
19 | > 100000 M⁻¹ s⁻¹ | – | CC(C)CC1CC(=O)N(OS(=O)(=O)/C=C/c2ccccc2)C1=O (stereo unspecified)
20 | 1110 M⁻¹ s⁻¹ | – | O=C1CC(Cc2ccccc2)C(=O)N1OS(=O)(=O)c1ccc(F)cc1 (stereo unspecified)
21 | 361 M⁻¹ s⁻¹ | – | CC(C)CCC1CC(=O)N(OS(C)(=O)=O)C1=O (stereo unspecified)
22 | 316 M⁻¹ s⁻¹ | – | O=C1CC(Cc2ccccc2)C(=O)N1OS(=O)(=O)c1cccc(C(F)(F)F)c1 (stereo unspecified)
23 | 1610 M⁻¹ s⁻¹ | – | Cc1ccc(S(=O)(=O)ON2C(=O)CC(Cc3ccccc3)C2=O)cc1 (stereo unspecified)
24 | 620 M⁻¹ s⁻¹ | – | O=C1CC(Cc2ccccc2)C(=O)N1OS(=O)(=O)c1cccc2ccccc12 (stereo unspecified)
25 | 1580 M⁻¹ s⁻¹ | – | O=C1CC(Cc2ccccc2)C(=O)N1OS(=O)(=O)c1ccc2ccccc2c1 (stereo unspecified)
26 | 1270 M⁻¹ s⁻¹ | – | CCCCCCCCS(=O)(=O)ON1C(=O)CC(Cc2ccccc2)C1=O (stereo unspecified)
